# According to ChEMBL document CHEMBL1177846, “Benzylidene/2-chlorobenzylidene hydrazides: synthesis, antimicrobial activity, QSAR studies and antiviral evaluation” (Eur J Med Chem, 2010):
# Calls of active or inactive are those of the source. No cut-off for these calls is given here.
# Legend:
# Influenza B virus = test: Antiviral activity against influenza B virus infected in MDCK cells assessed as inhibition of virus-induced cytopathic effect after 3 days by MTS assay; format: functional, organism-based
# Procedure, shortened: (§1)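 Confluent cell monolayers were infected with 100 CCID50 of virus and allowed 2 h adsorption at 37 °C. Virus was then removed and serial compound dilutions were added. Cultures were incubated at 37 °C for 3 days, until CPE was complete in the untreated virus control. EC50 was the concentration giving 50% inhibition of virus-induced CPE, by visual score or by MTS formazan cell viability.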
# Influenza A virus [1] = test: Antiviral activity against influenza A virus H3N2 infected in MDCK cells assessed as inhibition of virus-induced cytopathic effect after 3 days by MTS assay; format: functional, organism-based; procedure, shortened: as §1
# Vaccinia virus = test: Antiviral activity against Vaccinia virus infected in human HEL cells assessed as inhibition of virus-induced cytopathic effect after 3 days by MTS assay; format: functional, organism-based; conditions: Orthopoxvirus vaccinia; procedure, shortened: as §1
# Felid alphaherpesvirus 1 = test: Antiviral activity against Feline herpesvirus 1 infected in […] cells assessed as inhibition of virus-induced cytopathic effect after 3 days by MTS assay; format: functional, organism-based; procedure, shortened: as §1
# Candida albicans = test: Antifungal activity against Candida albicans after 48 hrs by serial dilution method; format: functional
# Procedure, shortened: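 Serial compound dilutions in Sabouraud dextrose broth (tube dilution), incubated 37 °C for 48 h. MIC was read as the lowest concentration with no growth.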
# Human alphaherpesvirus 2 = test: Antiviral activity against Herpes simplex virus 2 G infected in human HEL cells assessed as inhibition of virus-induced cytopathic effect after 3 days by MTS assay; format: functional, organism-based; conditions: strain G; procedure, shortened: as §1
# Human alphaherpesvirus 1 [2] = test: Antiviral activity against Herpes simplex virus 1 KOS infected in human HEL cells assessed as inhibition of virus-induced cytopathic effect after 3 days by MTS assay; format: functional, organism-based; procedure, shortened: as §1
# Human respirovirus 3 = test: Antiviral activity against Parainfluenza 3 virus infected in african green monkey Vero cells assessed as inhibition of virus-induced cytopathic effect after 3 days by MTS assay; format: functional, organism-based; procedure, shortened: as §1
# Escherichia coli = test: Antibacterial activity against Escherichia coli after 24 hrs by serial dilution method; format: functional
# Human alphaherpesvirus 1 [3] = test: Antiviral activity against acyclovir-resistant […] kinase-deficient HSV1 KOS infected in human HEL cells assessed as inhibition of virus-induced cytopathic effect after 3 days by MTS assay; format: functional, organism-based; procedure, shortened: as §1
# Punta Toro virus = test: Antiviral activity against Punta toro virus infected in african green monkey Vero cells assessed as inhibition of virus-induced cytopathic effect after 3 days by MTS assay; format: functional, organism-based; procedure, shortened: as §1
# Feline coronavirus = test: Antiviral activity against Feline caronavirus infected in […] cells assessed as inhibition of virus-induced cytopathic effect after 3 days by MTS assay; format: functional, organism-based; procedure, shortened: as §1
# Staphylococcus aureus = test: Antibacterial activity against Staphylococcus aureus after 24 hrs by serial dilution method; format: functional
# [4] = system: Mammalian orthoreovirus 1; test: Antiviral activity against Reovirus 1 infected in african green monkey Vero cells assessed as inhibition of virus-induced cytopathic effect after 3 days by MTS assay; format: functional, organism-based; procedure, shortened: as §1
# Sindbis virus = test: Antiviral activity against Simbidis virus infected in african green monkey Vero cells assessed as inhibition of virus-induced cytopathic effect after 3 days by MTS assay; format: functional, organism-based; procedure, shortened: as §1
# Aspergillus niger = test: Antifungal activity against Aspergillus niger after 7 days by serial dilution method; format: functional
# Bacillus subtilis = test: Antibacterial activity against Bacillus subtilis after 24 hrs by serial dilution method; format: functional
# Coxsackievirus B4 = test: Antiviral activity against Coxsackie virus B4 infected in african green monkey Vero cells assessed as inhibition of virus-induced cytopathic effect after 3 days by MTS assay; format: functional, organism-based; procedure, shortened: as §1
# Influenza A virus [5] = test: Antiviral activity against influenza A virus H1N1 infected in MDCK cells assessed as inhibition of virus-induced cytopathic effect after 3 days by MTS assay; format: functional, organism-based; procedure, shortened: as §1
# [6] = system: Vesicular stomatitis virus; test: Antiviral activity against VSV infected in human HEL cells assessed as inhibition of virus-induced cytopathic effect after 3 days by MTS assay; format: functional, organism-based; procedure, shortened: as §1
Compound,inhibition (Influenza B virus),inhibition (Influenza A virus [1]),inhibition (Vaccinia virus),inhibition (Felid alphaherpesvirus 1),MFC (Candida albicans),inhibition (Human alphaherpesvirus 2),inhibition (Human alphaherpesvirus 1 [2]),inhibition (Human respirovirus 3),MBC (Escherichia coli),inhibition (Human alphaherpesvirus 1 [3]),inhibition (Punta Toro virus),inhibition (Feline coronavirus),MBC (Staphylococcus aureus),inhibition [4],inhibition (Sindbis virus),-logMIC (Aspergillus niger),MFC (Aspergillus niger),MBC (Bacillus subtilis),inhibition (Coxsackievirus B4),inhibition (Influenza A virus [5]),further results
CCCCCCCCCCCC(=O)N/N=C/c1ccccc1,inactive,inactive,inactive,inactive,>0.166 uM/ml,inactive,inactive,inactive,0.041 uM/ml,inactive,inactive,inactive,>0.166 uM/ml,inactive,inactive,1.21,>0.166 uM/ml,>0.166 uM/ml,inactive,inactive,inhibition [6]: inactive
O=C(N/N=C/c1ccccc1)c1cc([N+](=O)[O-])cc([N+](=O)[O-])c1,inactive,inactive,inactive,inactive,0.159 uM/ml,inactive,inactive,inactive,>0.159 uM/ml,inactive,inactive,inactive,>0.159 uM/ml,inactive,inactive,1.7,0.079 uM/ml,0.159 uM/ml,inactive,inactive,inhibition [6]: inactive
Cc1ccc(C(=O)N/N=C/c2ccccc2)cc1,inactive,inactive,inactive,inactive,>0.21 uM/ml,inactive,inactive,inactive,0.052 uM/ml,inactive,inactive,inactive,>0.21 uM/ml,inactive,inactive,1.88,>0.21 uM/ml,0.21 uM/ml,inactive,inactive,inhibition [6]: inactive
CCCCCCCCCCCCCCCCCC(=O)N/N=C/c1ccccc1Cl,inactive,inactive,inactive,inactive,>0.119 uM/ml,inactive,inactive,inactive,>0.119 uM/ml,inactive,inactive,inactive,>0.119 uM/ml,inactive,inactive,1.29,0.059 uM/ml,0.029 uM/ml,inactive,inactive,-logMIC (Staphylococcus aureus): 1.53; -logMIC (Bacillus subtilis): 1.53; inhibition [6]: inactive
O=C(/C=C/c1ccccc1)N/N=C/c1ccccc1Cl,inactive,inactive,inactive,inactive,>0.176 uM/ml,inactive,inactive,inactive,>0.176 uM/ml,inactive,inactive,inactive,0.176 uM/ml,inactive,inactive,1.76,>0.176 uM/ml,0.088 uM/ml,inactive,inactive,inhibition [6]: inactive
O=C(N/N=C/c1ccccc1Cl)c1cc([N+](=O)[O-])cc([N+](=O)[O-])c1,inactive,inactive,inactive,inactive,>0.13 uM/ml,inactive,inactive,inactive,>0.13 uM/ml,inactive,inactive,inactive,>0.13 uM/ml,inactive,inactive,1.6,>0.13 uM/ml,0.065 uM/ml,inactive,inactive,-logMIC (Candida albicans): 2.05; inhibition [6]: inactive
CCCCCCCCCCCCCCCC(=O)N/N=C/c1ccccc1Cl,inactive,inactive,inactive,inactive,>0.127 uM/ml,inactive,inactive,inactive,0.031 uM/ml,inactive,inactive,inactive,>0.127 uM/ml,inactive,inactive,1.27,>0.127 uM/ml,0.031 uM/ml,inactive,inactive,-logMIC (Candida albicans): 2.1; -logMIC (Staphylococcus aureus): 1.5; -logMIC (Bacillus subtilis): 1.49; inhibition [6]: inactive
Cc1ccc(C(=O)N/N=C/c2ccccc2Cl)cc1,inactive,inactive,inactive,inactive,>0.183 uM/ml,inactive,inactive,inactive,0.045 uM/ml,inactive,inactive,inactive,0.045 uM/ml,inactive,inactive,1.61,0.183 uM/ml,0.183 uM/ml,inactive,inactive,inhibition [6]: inactive
C/C=C/C=C/C(=O)N/N=C/c1ccccc1,inactive,inactive,inactive,inactive,>0.233 uM/ml,inactive,inactive,inactive,0.058 uM/ml,inactive,inactive,inactive,>0.233 uM/ml,inactive,inactive,1.54,>0.233 uM/ml,>0.233 uM/ml,inactive,inactive,-logMIC (Candida albicans): 0.93; inhibition [6]: inactive
Cc1cccc(C(=O)N/N=C/c2ccccc2)c1,inactive,inactive,inactive,inactive,>0.21 uM/ml,inactive,inactive,inactive,>0.21 uM/ml,inactive,inactive,inactive,>0.21 uM/ml,inactive,inactive,1.58,>0.21 uM/ml,0.052 uM/ml,inactive,inactive,inhibition [6]: inactive
OC(Cn1cncn1)(Cn1cncn1)c1ccc(F)cc1F [FLUCONAZOLE],–,–,–,–,–,–,–,–,–,–,–,–,–,–,–,2.64,–,–,–,–,–
